# NF-kB neuron act: compounds increasing NF-kB expression in human neuronal cells; NF-kB reporter expression; hits give high values; fold change at 12.5 µM; actives 1.6% (n = 190,000); AID 1239; in the data active = fold change above about 3.3
# STAT1 act: increases IFN-gamma driven STAT1 reporter signal. NIH 3T3 STAT1-luciferase reporter, luminescence; 100% = IFN-gamma alone, no compound. activation (% of control), % at 5.5 µM. AID 932. actives 2.6% (n = 200,000);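 active = activation above the screen-wide mean activation plus 3 SD, cut at about 130% in these data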;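 note: raw ratio to IFN-gamma control signal so 100% means no change and 0% no light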
# MDM2 E3 inh: Mdm2 E3 ligase (human) inhibition; Q00987; cell-based MDM2 ubiquitination luciferase reporter, 2 h; 0 = plate control, 100 = twice control, blank-subtracted; signal enhancement, % at 5 µM; actives 0.11% (n = 210,000);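 active = signal enhancement of 30% or more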;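 note: luminescence tracks abundance of the self-degrading MDM2-luciferase fusion protein; higher signal means inhibition of MDM2 E3 ligase activity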
#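 Assay system: mammalian cells stably expressing self-ubiquitinating, self-degrading MDM2 E3–luciferase fusion. Quantity: 2000 cells in each well. Medium: DMEM culture medium. Compound dosing: single-point 5 µM. Timing: cell settling 4 h, compound treatment 2 h, both 37 °C. Technique: luciferase luminescence. Read-out basis: percent signal gain over controls, blank-subtracted. Benchmarks: plate controls and plate blanks.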
# PERK inh: human PERK inhibition, primary cell-based screen; Q9NZJ5; CHO PERK-DD fusion, SEAP luminescence translation reporter; inhibition, % at 5.6 µM; actives 0.17% (n = 220,000); AID 1416;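 active = inhibition above the mean inhibition of all tested compounds plus 3 SD, set separately per screening campaign, cut at about 2.9% in these data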;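 note: PERK kinase domain activated by AP20187 dimerizer at 100 nM; 0% = DMSO with dimerizer and 100% = rapamycin at 8.4 µM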
# Target sequence (Q9NZJ5 whole entry, looked up, the tested form may be a part): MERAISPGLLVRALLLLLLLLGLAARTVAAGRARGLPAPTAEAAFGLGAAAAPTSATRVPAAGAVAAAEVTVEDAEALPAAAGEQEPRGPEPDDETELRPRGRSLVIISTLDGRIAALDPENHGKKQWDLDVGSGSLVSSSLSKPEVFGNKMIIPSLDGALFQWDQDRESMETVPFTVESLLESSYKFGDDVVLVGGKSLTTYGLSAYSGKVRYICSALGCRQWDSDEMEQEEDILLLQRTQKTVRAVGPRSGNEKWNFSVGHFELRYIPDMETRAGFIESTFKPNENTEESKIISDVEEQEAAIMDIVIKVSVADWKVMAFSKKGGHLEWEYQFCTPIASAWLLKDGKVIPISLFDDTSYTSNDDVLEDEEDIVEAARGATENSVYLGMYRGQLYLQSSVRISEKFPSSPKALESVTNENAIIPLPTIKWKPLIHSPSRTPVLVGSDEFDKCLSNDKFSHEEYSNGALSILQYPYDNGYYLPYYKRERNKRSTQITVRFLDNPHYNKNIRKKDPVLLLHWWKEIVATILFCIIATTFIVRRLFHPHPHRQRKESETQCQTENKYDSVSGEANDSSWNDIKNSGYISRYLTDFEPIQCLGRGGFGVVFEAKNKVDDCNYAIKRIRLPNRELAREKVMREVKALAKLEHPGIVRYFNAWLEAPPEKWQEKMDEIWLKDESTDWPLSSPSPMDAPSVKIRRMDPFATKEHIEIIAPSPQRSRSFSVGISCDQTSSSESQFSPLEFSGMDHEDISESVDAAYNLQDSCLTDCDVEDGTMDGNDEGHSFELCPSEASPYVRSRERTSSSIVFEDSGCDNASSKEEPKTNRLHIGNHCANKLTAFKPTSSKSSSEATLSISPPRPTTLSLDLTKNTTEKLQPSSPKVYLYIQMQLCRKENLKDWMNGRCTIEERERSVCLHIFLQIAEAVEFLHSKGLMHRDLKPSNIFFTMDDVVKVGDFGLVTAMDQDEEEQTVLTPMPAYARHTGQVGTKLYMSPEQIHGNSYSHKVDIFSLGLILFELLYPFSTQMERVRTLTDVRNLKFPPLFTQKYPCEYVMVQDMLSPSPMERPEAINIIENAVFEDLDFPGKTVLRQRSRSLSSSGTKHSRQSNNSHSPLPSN
# AHR activator: activators of human aryl hydrocarbon receptor. actives 2.5% (n = 320,000). activation, % at 5 µM. AHR-responsive luciferase reporter cells, luminescence; in the data active = activation above about 47%;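 note: 0% = vehicle wells and 100% = reference agonist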
# APP 5'UTR act: APP 5'UTR luciferase reporter activation. activation, % at 2 µM. SH-SY5Y APP 5'UTR luciferase reporter, luminescence; zero percent = DMSO vehicle wells. actives 1% (n = 190,000). AID 1276;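 active = activation above a set limit, based on mean plus 3 SD of controls, cut at about 140% in these data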
# * = called active by the depositor; · = no result shown. Compounds with a hit are over-represented: about 4.5% of the library has one in this group of screens.
SMILES,NF-kB neuron act,STAT1 act,MDM2 E3 inh,PERK inh,AHR activator,APP 5'UTR act
CCOC(=O)CSc1ccc(C(=O)Nc2ccc(OC)cc2)cn1,1.12,98.2,-17.7,-1.5,57.2*,-4.2
COC(=O)c1ccc(Nc2c([N+](=O)[O-])c(=O)oc3ccccc23)cc1,·,·,-10.1,0.9,-2.6,·
COc1ccc(OC)c(/C=N/NC(=O)c2[nH]ncc2Br)c1,·,·,-3.4,0.2,12.8,·
O=C(NCc1ccc(F)cc1)C1CCCN(c2cnccn2)C1 (stereo unspecified),·,·,·,·,52.5*,·
Cc1cccc(N/C(N)=N/c2nc(C(F)(F)F)cc(C(F)(F)F)n2)c1,0.96,97.3,-10.2,1.4,68.5*,-2.5
CC1CC(=O)Nc2ccccc2N1C(=O)CN1CCN(c2ccccc2)CC1 (stereo unspecified),1.15,97.0,1.3,0.1,3.7,-5.4
COc1ccc(S(=O)(=O)NCC(c2ccc(F)cc2)N2CCN(C)CC2)cc1 (stereo unspecified),·,·,·,·,-2.5,·
Cc1ccc(NC(=O)C(c2ccccc2)N2CCN(CC(=O)N3CCOCC3)CC2)cc1Cl (stereo unspecified),·,·,·,·,1.9,·
CCCn1cc(SCC(=O)Nc2ccc3c(c2)OCO3)c2ccccc21,0.95,88.7,-16.8,-0.1,73.3*,-8.0
CCN(CC)c1ccc(/C=N/NC(=S)NCc2ccc(OC)cc2)cc1,1.09,110.8,-12.1,0.4,48.6*,7.5
O=C(Cc1c(F)cccc1Cl)Nc1nc2ccccc2s1,1.02,135.3*,-8.5,-0.1,11.2,51.0
CC(=O)c1cnc2sccn2c1=O,1.06,100.8,4.7,1.8,1.7,4.1
C=CCNC(=O)COC(=O)c1ccc(Sc2nncn2C)c([N+](=O)[O-])c1,1.08,102.4,-9.7,0.4,-1.6,-10.5
COC(=O)Nc1nc2c(C)cccc2s1,1.56,100.1,-7.5,0.7,22.9,25.5
Cc1ccc(/C=N/Nc2nnc(Cl)c3ccccc23)cc1,9.31*,130.6*,-20.8,-0.3,61.0*,159.4*
Cc1ccc(-c2nsc(SCC(=O)Nc3ccc4c(c3)OCO4)n2)cc1,0.91,103.7,-5.4,0.4,29.9,29.7
COc1ccccc1-c1nn2c(=O)cc(C)nc2s1,1.53,114.9,-3.1,0.2,62.2*,9.1
COc1ccc(/C=N/NC(=O)c2cc(C)n(-c3ccccc3)c2C)cc1OC,1.36,102.9,-11.7,0.6,18.3,-4.0
Cc1cccc(Nc2nc(C)cc(C)c2C#N)c1,·,·,·,·,32.5,·
Cc1ccc(OCC(=O)N2c3ccccc3CC2C)c([N+](=O)[O-])n1 (stereo unspecified),1.72,101.7,-8.1,0.3,-0.7,2.2
S=C1Cc2ccccc2C(c2ccc(Cl)cc2)N1 (stereo unspecified),·,·,·,·,0.0,·
Nc1nc(CSc2ncccn2)nc(Nc2ccccc2)n1,2.86,134.1*,-21.7,0.0,44.8,46.4
COc1cc(-c2noc(C)c2C#Cc2nccn2C)cc(OC)c1OC,·,·,·,·,65.6*,·
Cc1ccc(Nc2cc(-n3cccn3)ncn2)c(C)c1,3.47*,141.3*,9.5,-0.1,14.5,127.5
COc1cccc(NC(=O)Nc2cccnc2)c1,2.11,102.4,-17.6,0.7,50.2*,-21.6
SMILES,NF-kB neuron act,STAT1 act,MDM2 E3 inh,PERK inh,AHR activator,APP 5'UTR act
O=C(O)c1cccc(-n2cccc2/C=C\[N+](=O)[O-])c1,·,81.8,-7.5,0.1,1.8,1.1
NS(=O)(=O)c1ccc(NNC(=O)c2ccccc2C(=O)O)cc1,·,·,-22.2,0.6,48.5*,·
O=C(/C=C/Nc1ccc(S(=O)(=O)Nc2ncccn2)cc1)c1cccs1,·,·,-7.6,1.3,7.9,·
COc1cc2c(cc1OC)C(c1ccc(-c3cc(Cl)ccc3Cl)o1)=NCC2,0.86,83.5,-12.3,-0.7,20.3,3.7
O=c1[nH]c2ccccc2nc1-c1ccc(Cl)cc1,·,·,·,1.3,76.1*,·
CC(C)CCNC(=O)C(c1ccc(O)cc1)N(Cc1ccco1)C(=O)CCC(=O)Nc1nccs1 (stereo unspecified),·,·,·,·,8.4,·
COc1ccc2cc(C(=O)Nc3ccccc3)sc(=O)c2c1OC,1.21,126.5,-4.5,-0.1,6.2,15.1
CSc1ccc(N=Nc2c(C)[nH]n(C)c2=O)cc1,·,·,-10.2,-1.3,74.7*,·
O=C(O)c1ccc(N2Cc3ccccc3C2)cc1O,1.43,96.1,-9.2,0.7,4.0,8.1
CCn1cc(Br)c(C(=O)Nc2ccccc2C(=O)OC)n1,0.92,96.0,12.6,-0.7,23.4,-17.0
CCOC(=O)c1[nH]c2ccccc2c1NC(=S)Nc1cc(C)ccc1C,1.61,93.6,·,1.6,60.0*,-14.3
Cc1ccc(S(=O)(=O)N2CCc3c2cc([N+](=O)[O-])cc3[N+](=O)[O-])cc1,·,·,·,·,0.9,·
Brc1ccc(-c2csc(/N=C/N3CCOCC3)n2)cc1,1.98,136.0*,-1.7,0.1,-4.8,53.3
CC(C(=O)N1CCc2ccccc21)N1CCN(S(=O)(=O)c2cccc(C(F)(F)F)c2)CC1 (stereo unspecified),·,·,·,·,-0.3,·
COc1ccc(-n2ncc3c(Nc4cccc(C)c4)ncnc32)cc1,1.72,118.0,-9.0,1.1,-0.8,98.0
O=C(NCc1cccnc1)c1ccc(-c2cc(Cl)ccc2Cl)o1,1.01,92.8,1.7,0.4,76.0*,21.5
COC(=O)c1ccccc1NC1=C/C(=N\S(=O)(=O)c2cccs2)c2ccccc2C1=O,0.6,109.2,-3.7,-0.3,87.7*,-17.8
COc1cc(/C=C2/C(=N)N3OC(C)=CC3=NC2=O)ccc1OC(=O)c1ccco1,1.03,100.1,32.4*,0.7,1.3,-2.9
Cc1ccc2c(c1)c1c3n2CCN(C=O)C3CCC1 (stereo unspecified),·,·,·,·,53.5*,·
Cc1ccc(Nc2nc(-c3cccnc3)nc3ccccc23)cc1,·,·,2.4,-1.9,-8.1,·
CC(C)c1ccc(C2(C)NC(=O)N(CC(=O)N3CCN(C(=O)c4cccs4)CC3)C2=O)cc1 (stereo unspecified),·,·,·,·,0.5,·
CCCCn1c(=N)n(CC(O)COc2cccc(C)c2)c2ccccc21 (stereo unspecified),1.28,72.8,-2.1,-1.4,8.4,4.9
COc1cccc(C(=O)Oc2ccccc2/C=C\C(=O)c2cc3ccccc3o2)c1,20.7*,96.6,-8.8,0.6,·,61.1
NC(=O)Cc1c[nH]c2cccc(O)c12,1.04,96.8,·,0.3,5.9,-1.1
C#CCNC(=O)C1=C[C@@H](c2coc3ccccc3c2=O)C[C@@H](OCc2ccc(CO)cc2)O1,0.9,97.5,·,1.3,5.4,10.7
SMILES,NF-kB neuron act,STAT1 act,MDM2 E3 inh,PERK inh,AHR activator,APP 5'UTR act
CCCOc1ccc(CC(=O)NNC(=S)Nc2ccccc2)cc1Br,3.31*,112.8,-8.2,0.9,2.8,11.9
COc1ccc(OC)c(Nc2cc(C)c3ccccc3n2)c1,·,·,·,·,48.8*,·
Cc1cc(C(F)(F)F)nc(Nc2nc(C)c3ccccc3n2)n1,1.04,105.3,-11.4,0.1,57.9*,-9.8
CC(NC(=O)c1ccccc1OC(F)F)c1ccc(-n2ccnc2)cc1 (stereo unspecified),·,·,·,·,71.1*,·
O=C(COc1ccccc1Cl)c1ccc[nH]1,1.41,120.3,-10.0,1.0,-1.5,13.3
CC(C)c1ccc(C2=C(O)c3ccccc3C(=O)C2=O)cc1,1.64,106.2,0.0,0.0,54.2*,4.5
COc1cccc(/C=N/NC(N)=S)c1OCc1cccc(Cl)c1,0.58,102.4,-1.9,-0.3,59.7*,-0.1
CCN(CC)CCN1CCn2c3c(c4cc(C)ccc42)CCCC31 (stereo unspecified),1.16,84.8,·,-0.9,14.8,2.9

# Screens: PubChem BioAssay, several laboratories
